Results: article PMC4243704 (European journal of pharmaceutics and biopharmaceutics : …, 2013)
Where two headings read alike, the source gives them in different places.

How the values were obtained:
[1] = Chemical stability in simulated intestinal fluid; format: physicochemical; details: for SIF (pH 6.5) t1/2: 37 °C
In short: (§1)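 Incubated in simulated gastric fluid (pH 1.2) or simulated intestinal fluid at 37 °C. Remaining prodrug measured over time by reverse-phase C18 HPLC (0.1% TFA water/acetonitrile gradient). t1/2 estimated by linear regression of pseudo-first-order plots of prodrug concentration vs time.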

[2] = Microsomal stability; format: in vitro ADME, human; details: for Human liver microsome t1/2: 500 μg/mL microsomal protein, NADPH, 37 °C
[3] = Chemical stability in simulated gastric fluid; format: physicochemical; details: for SGF t1/2: SGF pH 1.2, 37 °C
In short: as §1

[4] = system: mouse jejunum; experiment: In situ single-pass intestinal perfusion in mice
[5] = Enzymatic stability in AsPC-1 cell homogenates; format: in vitro ADME; details: for AsPC-1 cell homogenates t1/2: 500 μg/mL protein, 37 °C; for Stability in cell homogenate, D-prodrug relative to L-prodrug: AsPC-1 cell homogenates (assigned from Table 2 ratios)
[6] = system: AsPC-1 cells; experiment: Cell proliferation assay; format: cell-based
In short: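 AsPC-1 cells seeded at 125,000/well and grown 24 h in RPMI-1640 + 10% FBS, then washed with pH 6.0 uptake buffer. Test compound 2-fold serially diluted (5 to 0.078 mmol/L) in that buffer and applied for 2 h at 37 °C; buffer alone served as 100% viability. After washing, 24 h recovery in medium. XTT/phenazine methosulfate read at 450 nm; GI50 from nonlinear fitting.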

[7] = molecular target: T1, Thymidine phosphorylase (Homo sapiens, UniProt P19971); experiment: Stability toward thymidine phosphorylase; format: in vitro ADME
T1 sequence (P19971 11-482): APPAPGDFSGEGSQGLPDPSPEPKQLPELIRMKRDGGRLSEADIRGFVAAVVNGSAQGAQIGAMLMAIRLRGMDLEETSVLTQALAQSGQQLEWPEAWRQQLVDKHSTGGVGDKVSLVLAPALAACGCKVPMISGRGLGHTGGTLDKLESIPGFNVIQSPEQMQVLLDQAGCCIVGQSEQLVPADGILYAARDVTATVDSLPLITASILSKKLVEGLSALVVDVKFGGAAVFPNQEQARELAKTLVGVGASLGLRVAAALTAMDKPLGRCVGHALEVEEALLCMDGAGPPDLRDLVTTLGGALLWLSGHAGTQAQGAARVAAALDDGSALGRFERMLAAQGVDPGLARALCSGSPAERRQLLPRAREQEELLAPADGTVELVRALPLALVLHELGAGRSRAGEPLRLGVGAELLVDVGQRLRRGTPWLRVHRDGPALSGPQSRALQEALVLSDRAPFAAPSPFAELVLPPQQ

[8] = system: Caco-2 cells; experiment: Uptake study in Caco-2 cells; format: cell-based; details: for Cytosine (%) of species found in cells / Gemcitabine (%) of species found in cells / Prodrug (%) of species found in cells: Caco-2 uptake without Gly-Pro, 1 h
[9] = Chemical stability in pH 7.4 phosphate buffer; format: physicochemical; details: for Buffer pH 7.4 t1/2: phosphate buffer pH 7.4, 37 °C
In short: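 Non-enzymatic hydrolysis in 10 mmol/L phosphate buffer pH 7.4, triplicate wells, 37 °C up to 120 min. Aliquots quenched in acetonitrile with 0.1% TFA, filtered, and run on reverse-phase C18 HPLC (TFA water/acetonitrile gradient). t1/2 from linear regression of pseudo-first-order plots of prodrug concentration vs time.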

[10] = Enzymatic stability in Caco-2 cell homogenates; format: in vitro ADME; details: for Caco-2 cell homogenates t1/2: 500 μg/mL protein, 37 °C; for Stability in cell homogenate, D-prodrug relative to L-prodrug: Caco-2 cell homogenates (assigned from Table 2 ratios)
[11] = system: AsPC-1 cells; experiment: Uptake study in AsPC-1 cells; format: cell-based; details: for Cytosine (%) of species found in cells / Gemcitabine (%) of species found in cells / Prodrug (%) of species found in cells: AsPC-1 uptake, 100 μM, 1 h; for Uptake amount, D-prodrug relative to L-prodrug (higher): 100 μM drug solution
[12] = for Concentration in plasma, D-prodrug relative to L-prodrug (higher): mouse plasma after in situ perfusion, prodrug plus metabolites
[13] = In situ single-pass intestinal perfusion in mice; details: female, BALB/c, mouse, other: in situ single-pass intestinal (jejunal) perfusion, pH 6
[14] = system: Caco-2 monolayer; experiment: Caco-2 cell monolayer permeability, apical-to-basolateral; format: in vitro ADME
In short: (§2)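 Caco-2 cells grown 21–24 days on collagen-coated PTFE inserts, TEER 550–600 Ω cm2. Apical MES (pH 6.0) and basolateral HEPES (pH 7.4) buffers, preincubated 15 min at 37 °C. 0.1 mM test compound in apical MES, ±10 mM Gly-Pro. Receiver sampled at 15–120 min at 37 °C with buffer replacement. Samples acidified with 0.1% TFA and analysed by HPLC.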

[15] = as above; format: in vitro ADME; details: human, Caco-2
In short: as §2

[16] = read-out: GI50 AsPC-1, 2 h exposure at pH 6.0, 24 h recovery, XTT

Compound | SIF (pH 6.5) t1/2 [1] [min] | Human liver microsome t1/2 [2] [min] | SGF t1/2 [3] [min] | AsPC-1 cell homogenates t1/2 [5] [min] | GI50 [6, 16] [mM] | Thymidine phosphorylase t1/2 [7] [min] | Cytosine (%) of species found in cells [8] [%] | Gemcitabine (%) of species found in cells [8] [%] | Prodrug (%) of species found in cells [8] [%] | Buffer pH 7.4 t1/2 [9] [min] | Caco-2 cell homogenates t1/2 [10] [min] | Cytosine (%) of species found in cells [11] [%] | Gemcitabine (%) of species found in cells [11] [%] | Prodrug (%) of species found in cells [11] [%] | Concentration in plasma, D-prodrug relative to L-prodrug (higher) [12] [fold] | Stability in cell homogenate, D-prodrug relative to L-prodrug [5] [fold] | Uptake amount, D-prodrug lower than L-prodrug ([8]; Caco-2 cells) [%] | Stability in cell homogenate, D-prodrug relative to L-prodrug [10] [fold] | Uptake amount, D-prodrug relative to L-prodrug (higher) ([11]; AsPC-1 cells) [fold] | also measured
5′-L-Valyl-gemcitabine | >120 | 27.8 ± 13.6 | >120 | 13.8 ± 3.3 | 2 ± 0.8 | >120 | 0 | 15 | 85 | >120 | 19.5 ± 1.9 | 20 | 11 | 69 |  |  |  |  |  | Membrane permeability, L-prodrug better than D-prodrug ([4]; mouse in situ perfusion): 87%
Nc1ccn([C@@H]2O[C@H](COC(=O)[C@H](N)Cc3ccccc3)[C@@H](O)C2(F)F)c(=O)n1 [5′-D-Phenylalanyl-gemcitabine] | >120 | 6.6 ± 1.3 | >120 | 63.9 ± 11.2 | 5.6 ± 1.1 | >120 | 0 | 31 | 69 | >120 | 21.7 ± 0.2 | 1 | 87 | 12 | 2.0 | 9.4 | 70 | 10.9 | 3.3 | Stability in human liver microsomes, D-prodrug relative to L-prodrug [2]: 3.7 fold; Uptake enhancement relative to gemcitabine ([11]; AsPC-1 cells, lower concentration (50 μM)): did not show the enhancement of uptake
CC(C)[C@@H](N)C(=O)OC[C@H]1O[C@@H](n2ccc(N)nc2=O)C(F)(F)[C@@H]1O [5′-D-Valyl-gemcitabine] | >120 | 19.5 ± 4.4 | >120 | 87.2 ± 13.5 | 2.2 ± 0.9 | >120 | 0 | 10 | 90 | >120 | 42.0 ± 17.5 | 4 | 77 | 19 | 2.3 | 6.3 | 46 | 2.2 | 3.1 | Prodrug concentration in blood ([12]; after in situ perfusion of mouse small intestine): highest; Dose linearity of uptake ([11]; AsPC-1 cells, 50 μM vs 100 μM): exhibited the dose linearity
Nc1ccn([C@@H]2O[C@H](COC(=O)[C@@H](N)Cc3ccccc3)[C@@H](O)C2(F)F)c(=O)n1 [5′-L-Phenylalanyl-gemcitabine] | >120 | 1.8 ± 0.2 | >120 | 6.8 ± 2.0 | 4.3 ± 1.5 | 31.9 ± 5.0 | 0 | 18 | 82 | >120 | 2.0 ± 0.3 | 10 | 84 | 6 |  |  |  |  |  | 
Nc1ccn([C@@H]2O[C@H](CO)[C@@H](O)C2(F)F)c(=O)n1 [Gemcitabine, reference compound] |  |  |  |  |  |  |  | 50 |  |  |  |  | 90 |  |  |  |  |  |  | Degradation in SIF [1]: no significant degradation; half-life ([1]; simulated intestinal fluid (SIF), pH 6.5): > 120 min; half-life ([2]; human, human liver microsomes, pH 7.4): 45.3 ± 3.3 min; Degradation in SGF [3]: no significant degradation; half-life ([3]; simulated gastric fluid (SGF), pH 1.2): > 120 min; Papp at 90 min, 100 μM [13]: 2 ×10⁻⁶ cm/s; Peff, mouse perfusion ([4]; mouse jejunum, 100 μM, pH 6.0): 2.0 ± 0.2 ×10^−5 cm/s; half-life ([5]; human, AsPC-1 cell homogenates, pH 7.4): 33.7 ± 14.5 min; GI50 ([6]; Homo sapiens, ASPC1, pH 6, read-out: GI50 AsPC-1): 10.2 ± 1.6 mM; Difference in membrane permeability with and without 10 mM Gly-Pro ([14]; Caco-2 monolayers): did not exhibit the difference; Species detected in the basolateral receiver compartment ([14]; following transport across Caco-2 monolayers): only cytosine; Papp at 2 h, 0.1 mM [15]: 1 ± 0.2 ×10⁻⁶ cm/s; Resistance against thymidine phosphorylase (words) [7]: rapidly cleaved; Resistance against thymidine phosphorylase (words) ([7]; listed as gemcitabine): did not display the resistance; half-life ([7]; thymidine phosphorylase, pH 7.4): 6 ± 1.8 min; Difference in uptake amount with and without 10 mM Gly-Pro ([8]; Caco-2 cells): did not exhibit the difference; Degradation in pH 7.4 phosphate buffer ([9]; pH 7.4): no significant degradation; half-life ([9]; phosphate buffer, pH 7.4): > 120 min; half-life ([10]; human, Caco-2, pH 7.4): 105 ± 6.1 min
